Measured values published in paper PMC8561236 (Cell Reports Medicine, 2021).

Experiments:
[1] = tested on: Ly6Chigh monocytes in EAU mice; assay: Experimental autoimmune uveitis; design: species or system B10.RIII mice; conditions: mouse, in vivo, 200 mg/kg
[2] = tested on: RAW264.7 cells; conditions: same experimental condition; cited from earlier work
[3] = tested on: CD172+ CD43− monocytes in anti-GBM rats; assay: Anti-GBM induced glomerulonephritis, blood monocyte analysis; format: in vivo, Wistar Kyoto rats; conditions: oral, 4.56 μmol/kg on day 0 or 575 nmol/kg on days 0 and 3, day 6 whole blood
Procedure, shortened: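 Male WKY rats on folate-deficient diet for 10 days, then IV anti-GBM serum (25 μL/100 g); diet continued. Dosing at 8 h (day 0) and day 3, ± 300-fold molar excess FA competitor; n = 3. Blood in 5 mM K2EDTA, analysed next day: RBC lysis of 100 μL blood, flow staining. CD172+CD43− monocytes expressed as percentage of total leukocytes.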

[4] = Pharmacokinetic study in rats; format: in vivo, Lewis rats; conditions: rat, EC2319 subcutaneous 500 nmol/kg; analyte = label
[5] = tested on: FRβ; conditions: cited from earlier work
[6] = Pharmacokinetic study in dogs; format: in vivo, beagle dogs; conditions: dog

CNC(=O)c1cc(Oc2ccc3nc(N[C@@H]4CCCC[C@H]4O)sc3c2)ccn1 [BLZ945]
effect on classical (R1, Ly6Chigh CD43+) monocytes [1]: reduced significantly to background levels

Nc1nc(=O)c2nc(CNc3ccc(C(=O)N[C@@H](CCC(=O)O)C(=O)O)cc3)cnc2[nH]1 [FA, Folic acid]
biological effect of FA alone [2]: did not show an immediate biological effect

CN(Cc1cnc2nc(N)nc(N)c2n1)c1ccc(C(=O)N[C@@H](CCC(=O)O)C(=O)O)cc1 [MTX, Methotrexate]
effect on CD172+ CD43− monocytes [3]: ineffective

Nc1nc(N)c2nc(CNc3ccc(C(=O)N[C@@H](CCC(=O)O)C(=O)O)cc3)cnc2n1 [AMT, Aminopterin]
AUClast (% Total) [4]: 9.17%
binding affinity toward FRβ [5]: negligible
difference in AUClast between EC2319-derived AMT and the AMT adduct [6]: 3- to 7 fold
share of total AUClast ([6]; both dosing routes (intravenous 1 mg/kg, subcutaneous 2.43 mg/kg), analyte = label): 1.37%–2.99%
